Tests used:
Casein kinase II = Casein kinase II (Homo sapiens, UniProt P19784+P67870+P68400); assay: Inhibitory activity against CKII kinase.; assay type: protein-complex assay
[1] = target: T1, Inhibitor of nuclear factor kappa-B kinase subunit beta (Homo sapiens, UniProt O14920); assay: Inhibitory activity against IkappaB kinase(IKK) isolated from HeLa cells activated with recombinant […] in an ELISA phosphorylation assay.; assay type: cell-free
T1 sequence (O14920 whole entry): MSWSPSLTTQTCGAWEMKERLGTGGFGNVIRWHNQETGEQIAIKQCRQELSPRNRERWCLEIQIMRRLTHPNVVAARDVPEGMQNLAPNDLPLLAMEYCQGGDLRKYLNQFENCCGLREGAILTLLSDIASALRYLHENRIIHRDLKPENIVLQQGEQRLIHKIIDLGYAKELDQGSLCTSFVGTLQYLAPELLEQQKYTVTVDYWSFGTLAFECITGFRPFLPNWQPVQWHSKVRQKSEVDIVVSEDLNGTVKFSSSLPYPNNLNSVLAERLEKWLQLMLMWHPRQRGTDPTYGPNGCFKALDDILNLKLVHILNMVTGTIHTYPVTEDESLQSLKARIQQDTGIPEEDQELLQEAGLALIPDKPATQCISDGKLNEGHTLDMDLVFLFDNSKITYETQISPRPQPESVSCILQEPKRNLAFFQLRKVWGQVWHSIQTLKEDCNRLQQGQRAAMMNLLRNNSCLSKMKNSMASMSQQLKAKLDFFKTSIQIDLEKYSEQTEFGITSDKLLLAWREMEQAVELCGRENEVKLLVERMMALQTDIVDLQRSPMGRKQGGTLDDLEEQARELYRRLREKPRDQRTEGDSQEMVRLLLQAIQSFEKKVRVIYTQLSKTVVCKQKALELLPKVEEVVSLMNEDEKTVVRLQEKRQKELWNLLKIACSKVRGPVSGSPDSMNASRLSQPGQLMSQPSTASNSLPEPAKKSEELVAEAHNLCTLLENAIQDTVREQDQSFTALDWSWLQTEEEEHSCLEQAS

Protein kinase C (PKC) = assay: Inhibitory activity against protein kinase C.; assay type: protein assay
[2] = target: T2, cAMP-dependent protein kinase (PKA) (Homo sapiens, UniProt P22694+P17612+P22612); assay: Inhibitory activity against protein kinase A.; assay type: protein assay
[3] = target: Casein kinase II (Homo sapiens) (UniProt P67870+P68400+P19784); assay: Inhibition of the casein kinase CKII at 25 uM; assay type: protein-complex assay
HeLa = assay: Inhibition of IkappaB kinase(IKK) from HeLa cells activated by recombinant MEKK1 in ELISA at 25 uM; assay type: cell-based; settings: Homo sapiens
[4] = target: Protein kinase C (PKC) (Homo sapiens) (UniProt O94806+P41743+P17252+P05129+Q05655+P05771+Q05513+Q02156+P24723+Q15139+Q04759); assay: Inhibition of Protein kinase C at 25 uM; assay type: protein assay
[5] = target: T2, cAMP-dependent protein kinase (PKA); assay: Inhibition of Protein kinase A at 25 uM; assay type: protein assay
[6] = target: NF-kappa-B essential modulator (Homo sapiens, UniProt Q9Y6K9); assay: Inhibition of GST-IkB phosphorylation by TNF-alpha stimulated HeLa cell lysate (IP-IKKgamma); assay type: functional, cell-free
Outline: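 Endogenous IKK complex immunoprecipitated with anti-IKKγ antibody from HeLa cells stimulated with TNF-α (20 ng/mL, 5 min) and lysed in NP-40 IP buffer; beads preincubated with varying inhibitor concentrations 30 min at 30 °C; reaction started with bacterially expressed GST-IκB[5-55] plus MgATP with [γ-32P]ATP, 30 min at 30 °C; phosphorylated substrate quantified by SDS-PAGE and phosphorimaging; IC50.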

Mus musculus = assay: Systemic level of TNF-alpha after oral administration in mice; assay type: functional
Outline: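 Female BALB/c mice given compound orally (50 mg/kg, 5 mL/kg), followed by intraperitoneal E. coli LPS (serotype 0127:B8); blood taken by cardiac puncture into heparin after CO2 euthanasia, spun at 4 °C, and plasma TNF-α measured relative to vehicle-treated controls.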

Chain of Casein kinase II (P67870 whole entry): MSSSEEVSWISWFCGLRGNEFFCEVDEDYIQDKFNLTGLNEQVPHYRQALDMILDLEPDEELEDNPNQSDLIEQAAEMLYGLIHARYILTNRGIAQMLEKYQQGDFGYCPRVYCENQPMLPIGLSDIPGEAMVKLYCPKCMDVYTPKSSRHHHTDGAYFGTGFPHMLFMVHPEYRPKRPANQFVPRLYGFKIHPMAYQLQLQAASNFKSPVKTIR
Chain of Casein kinase II (P68400 whole entry): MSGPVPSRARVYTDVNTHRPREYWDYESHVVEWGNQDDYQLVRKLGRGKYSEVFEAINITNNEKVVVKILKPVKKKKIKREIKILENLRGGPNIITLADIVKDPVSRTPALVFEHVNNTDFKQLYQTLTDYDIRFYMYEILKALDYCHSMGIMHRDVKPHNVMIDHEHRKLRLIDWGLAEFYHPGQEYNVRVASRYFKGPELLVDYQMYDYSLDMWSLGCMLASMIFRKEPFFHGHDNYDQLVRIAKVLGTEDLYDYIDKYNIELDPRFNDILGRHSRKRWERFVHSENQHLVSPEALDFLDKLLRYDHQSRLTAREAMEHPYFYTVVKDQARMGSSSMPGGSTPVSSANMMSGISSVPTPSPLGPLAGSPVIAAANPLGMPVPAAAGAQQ
Chain of Casein kinase II (P19784 whole entry): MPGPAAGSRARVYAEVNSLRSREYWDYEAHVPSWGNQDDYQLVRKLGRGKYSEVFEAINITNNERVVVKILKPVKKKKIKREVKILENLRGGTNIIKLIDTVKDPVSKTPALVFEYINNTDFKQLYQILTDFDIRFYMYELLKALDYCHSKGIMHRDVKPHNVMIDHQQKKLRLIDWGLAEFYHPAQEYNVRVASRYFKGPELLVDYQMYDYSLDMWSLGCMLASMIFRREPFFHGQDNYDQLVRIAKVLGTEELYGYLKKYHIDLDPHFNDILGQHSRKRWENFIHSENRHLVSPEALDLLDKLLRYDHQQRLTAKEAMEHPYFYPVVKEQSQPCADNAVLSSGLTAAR
Chain of NF-kappa-B essential modulator (Q9Y6K9 whole entry): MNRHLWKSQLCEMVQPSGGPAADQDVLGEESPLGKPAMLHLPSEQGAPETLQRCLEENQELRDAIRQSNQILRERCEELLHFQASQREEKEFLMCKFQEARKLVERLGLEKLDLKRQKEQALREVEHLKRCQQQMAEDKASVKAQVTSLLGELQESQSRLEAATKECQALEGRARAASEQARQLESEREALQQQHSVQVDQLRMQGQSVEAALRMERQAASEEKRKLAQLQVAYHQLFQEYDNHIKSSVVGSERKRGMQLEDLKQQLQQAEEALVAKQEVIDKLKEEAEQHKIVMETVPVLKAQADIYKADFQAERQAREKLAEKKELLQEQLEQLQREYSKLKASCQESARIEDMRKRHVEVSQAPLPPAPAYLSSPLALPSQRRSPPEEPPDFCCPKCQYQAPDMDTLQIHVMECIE

Row | Compound | IC50 (Casein kinase II) [µM] | IC50 [1] [µM] | IC50 (Protein kinase C (PKC)) [µM] | IC50 [2] [µM] | EC50 [6] [µM] | inhibition [3] [%] | inhibition (HeLa) [%] | inhibition [4] [%] | inhibition [5] [%] | Reduction (Mus musculus) [%]
1 | Fc1ccc2[nH]c3cnccc3c2c1 | > 25 | 2 | > 25 | > 25 |  |  |  |  |  | 
2 | CN(C)c1cc(Cl)cc2c3cc[nH]cc-3nc12 |  | 1.8 |  |  |  |  |  |  |  | 
3 | CC(=O)Nc1cc(Cl)cc2c3cc[nH]cc-3nc12 | > 25 | 0.6 | > 25 | > 25 |  |  |  |  |  | 
4 | CNC(=O)Nc1cc(Cl)cc2c3cc[nH]cc-3nc12 | > 25 | > 20 | > 25 | > 25 |  |  |  |  |  | 
5 | O=[N+]([O-])c1cc(Cl)cc2c3cc[nH]cc-3nc12 | > 25 | 4 | > 25 | > 25 |  |  |  |  |  | 
6 | c1ccc2c(c1)[nH]c1cnccc12 [NORHARMANE] | > 25 | 15 | > 25 | > 25 |  |  |  |  |  | 
7 | Clc1ccc2[nH]c3cnccc3c2c1 | > 25 | 0.6 | > 25 | > 25 |  |  |  |  |  | 
8 | FC(F)(F)c1ccc2[nH]c3cnccc3c2c1 |  | 1.1 |  |  |  |  |  |  |  | 
9 | O=C(Oc1c(Cl)cc2c3cc[nH]cc-3nc2c1Cl)N1CCOCC1 |  | 3.2 |  |  |  |  |  |  |  | 
10 | Clc1cc(Cl)c2[nH]c3cnccc3c2c1 | > 25 | 0.2 | > 25 | > 25 |  |  |  |  |  | 
11 | Oc1c(Cl)cc2c3cc[nH]cc-3nc2c1Cl | > 25 | 11 | > 25 | > 25 |  |  |  |  |  | 
12 | COC(=O)Nc1cc(Cl)cc2c3cc[nH]cc-3nc12 | > 25 | 0.7 | > 25 | > 25 |  |  |  |  |  | 
13 | Brc1ccc2[nH]c3cnccc3c2c1 | > 25 | 0.6 | > 25 | > 25 |  |  |  |  |  | 
14 | Clc1cc2c([nH]c3cnccc32)c(Cl)c1OCC1CC1 | > 25 | 0.08 | > 25 | > 25 |  |  |  |  |  | 
15 | COc1c(Cl)cc2c3cc[nH]cc-3nc2c1Cl | > 25 | 0.17 | > 25 | > 25 |  |  |  |  |  | 
16 | O=C(CCCO)Nc1cc(Cl)cc2c3cc[nH]cc-3nc12 | > 25 | > 20 | > 25 | > 25 |  |  |  |  |  | 
17 | Nc1cc(Cl)cc2c3cc[nH]cc-3nc12 |  | 1.3 |  |  |  |  |  |  |  | 
18 | COc1ccc2[nH]c3cnccc3c2c1 | > 25 | 4 | > 25 | > 25 |  |  |  |  |  | 
19 | Clc1cc2c3cc[nH]cc-3nc2c(Cl)c1OCC1CCCCC1 | > 25 | 3 | > 25 | > 25 |  |  |  |  |  | 
20 | CNc1cc(Cl)cc2c3cc[nH]cc-3nc12 |  | 1.8 |  |  |  |  |  |  |  | 
21 | CCOc1c(Cl)cc2c3cc[nH]cc-3nc2c1Cl | > 25 | 0.14 | > 25 | > 25 |  |  |  |  |  | 
22 | CS(=O)(=O)Nc1cc(Cl)cc2c3cc[nH]cc-3nc12 | > 25 | 8.3 | > 25 | > 25 |  |  |  |  |  | 
23 | COc1ccc2[nH]c3cnccc3c2c1Br | 2 | 1 | 15 |  |  | 75 | 90 | 65 | 10 | 
24 | N#Cc1ccc2[nH]c3cnccc3c2c1 |  | 1.1 |  |  |  |  |  |  |  | 

Now from value to compound, other results behind:

Row | IC50 (Casein kinase II) [µM] | IC50 [1] [µM] | IC50 (Protein kinase C (PKC)) [µM] | IC50 [2] [µM] | EC50 [6] [µM] | Compound | inhibition [3] [%] | inhibition (HeLa) [%] | inhibition [4] [%] | inhibition [5] [%] | Reduction (Mus musculus) [%]
25 | > 25 | 1.3 | > 25 | > 25 |  | COc1ccc(C(=O)Nc2cc(Cl)cc3c2[nH]c2cnccc23)cc1 |  |  |  |  | 
26 | > 25 | 3 | > 25 | > 25 |  | O=C(Cc1ccccn1)Nc1cc(Cl)cc2c1[nH]c1cnccc12 |  |  |  |  | 
27 | > 25 | > 20 | > 25 | > 25 |  | Clc1cc(NCc2ccccc2)c2[nH]c3cnccc3c2c1 |  |  |  |  | 
28 | > 25 | 0.3 | > 25 | > 25 |  | O=C(Nc1cc(Cl)cc2c1[nH]c1cnccc12)c1ccncc1 |  |  |  |  | 
29 | > 25 | > 20 | > 25 | > 25 |  | O=C(Nc1cc(Cl)cc2c1[nH]c1cnccc12)N1CCOCC1 |  |  |  |  | 
30 | > 25 | 1 | > 25 | > 25 |  | O=C(Nc1cc(Cl)cc2c1[nH]c1cnccc12)c1ccccn1 |  |  |  |  | 
31 | > 25 | > 20 | > 25 | > 25 |  | O=S(=O)(Nc1cc(Cl)cc2c1[nH]c1cnccc12)c1ccccc1 |  |  |  |  | 
32 | > 25 | 0.6 | > 25 | > 25 |  | COc1cccc(C(=O)Nc2cc(Cl)cc3c2[nH]c2cnccc23)c1 |  |  |  |  | 
33 | > 25 | > 20 | > 25 | > 25 |  | COc1ccccc1C(=O)Nc1cc(Cl)cc2c1[nH]c1cnccc12 |  |  |  |  | 
34 | > 25 | 0.1 | > 25 | > 25 | 0.15 | O=C(Nc1cc(Cl)cc2c1[nH]c1cnccc12)c1cccnc1 |  |  |  |  | 60
35 | > 25 | 0.7 | > 25 | > 25 |  | O=C(Nc1cc(Cl)cc2c1[nH]c1cnccc12)c1ccccc1 |  |  |  |  | 

Source: ChEMBL document CHEMBL1136119, “Novel IKK inhibitors: beta-carbolines” (Bioorg Med Chem Lett, 2003)
